From ChEMBL document CHEMBL1143146, “Multicomponent reactions in fungicide research: the discovery of mandipropamid” (2008)
≈ marks a conversion by molar mass, not a printed value.

Assays:
Phytophthora infestans = assay: Antifungal activity against Phytophthora infestans in tomato late blight after 4 days; format: functional; details: 96 h
Method in brief: (§1)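 Greenhouse trials on whole plants. Disease incidence read after incubation at 20 °C and 95% relative humidity: 4 days on tomato, 6 days on grape. Potency is given as EC80, the concentration in mg L-1 (ppm) giving 80% activity.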

Plasmopara viticola = assay: Antifungal activity against Plasmopara viticola in grape downy mildew after 6 days; format: functional; details: 144 h; method in brief: as §1

SMILES	EC80 (Phytophthora infestans) [µg/mL]	EC80 (Plasmopara viticola) [µg/mL]
C#CCOc1ccc(CCNC(=O)C(NS(=O)(=O)N(C)C)c2ccc(OC)cc2)cc1OC (stereo not given)	8 (≈ 16.8 µM)	34.9 (≈ 73.4 µM)
C#CCOc1ccc(CCNC(=O)C(NS(=O)(=O)N(C)C)c2ccc(C)c(C)c2)cc1OC (stereo not given)	12.2 (≈ 25.8 µM)	28.7 (≈ 60.6 µM)
C#CCOc1ccc(CCNC(=O)C(OCC#C)c2cc(Cl)cc(Cl)c2Cl)cc1OC (stereo not given)	> 200	44.2 (≈ 91.9 µM)
C#CCOc1ccc(CCNC(=O)C(OCC#C)c2ccc3c(c2)Cc2ccccc2-3)cc1OC (stereo not given)	4.8 (≈ 10.3 µM)	19.3 (≈ 41.5 µM)
C#CCOc1ccc(CCNC(=O)C(OCC#C)c2cccs2)cc1OC (stereo not given)	2.1 (≈ 5.48 µM)	1.4 (≈ 3.65 µM)
C#CCOc1ccc(CCNC(=O)C(OCC#C)c2cc(F)c(F)c(F)c2)cc1OC (stereo not given)	26.2 (≈ 60.7 µM)	19.7 (≈ 45.7 µM)
C#CCOc1ccc(CCNC(=O)C(NS(=O)(=O)N(C)C)c2ccc(SC)cc2)cc1OC (stereo not given)	34.9 (≈ 71 µM)	16.2 (≈ 33 µM)
C#CCOc1ccc(CCNC(=O)C(OCC#C)c2cccc(Cl)c2Cl)cc1OC (stereo not given)	168 (≈ 377 µM)	25.5 (≈ 57.1 µM)
C#CCOc1ccc(CCNC(=O)C(CC2=C(C)CCCC2(C)C)OCC#C)cc1OC (stereo not given)	51.4 (≈ 117 µM)	124 (≈ 283 µM)
C#CCOc1ccc(CCNC(=O)C(OCC#C)c2ccc(Br)cc2F)cc1OC (stereo not given)	5.3 (≈ 11.2 µM)	1.8 (≈ 3.79 µM)
C#CCOc1ccc(CCNC(=O)C(NS(=O)(=O)N(C)C)c2ccc(CC)cc2)cc1OC (stereo not given)	2.6 (≈ 5.49 µM)	5.1 (≈ 10.8 µM)
C#CCOc1ccc(CCNC(=O)C(NS(=O)(=O)N(C)C)c2cccc(C)c2)cc1OC (stereo not given)	150 (≈ 326 µM)	116 (≈ 253 µM)
C#CCOc1ccc(CCNC(=O)C(OCC#C)c2ccc(F)cc2)cc1OC (stereo not given)	1.8 (≈ 4.55 µM)	3.4 (≈ 8.6 µM)
C#CCOc1ccc(CCNC(=O)C(OCC#C)c2ccc(CC)cc2)cc1OC (stereo not given)	7.5 (≈ 18.5 µM)	3.1 (≈ 7.64 µM)
C#CCOc1ccc(CCNC(=O)C(OCC#C)c2ccc(F)cc2F)cc1OC (stereo not given)	4.6 (≈ 11.1 µM)	5 (≈ 12.1 µM)
C#CCOc1ccc(CCNC(=O)C(OCC#C)c2cccc(Br)c2)cc1OC (stereo not given)	4.9 (≈ 10.7 µM)	4.9 (≈ 10.7 µM)
C#CCOc1ccc(CCNC(=O)C(NS(=O)(=O)N(C)C)c2ccc(Br)cc2)cc1OC (stereo not given)	7.8 (≈ 14.9 µM)	39.4 (≈ 75.1 µM)
C#CCOc1ccc(CCNC(=O)C(COc2ccc(C)cc2)OCC#C)cc1OC (stereo not given)	0.1 (≈ 0.237 µM)	1.8 (≈ 4.27 µM)
C#CCOc1ccc(CCNC(=O)C(COc2ccc(Cl)cc2)OCC#C)cc1OC (stereo not given)	0.02 (≈ 0.0453 µM)	0.6 (≈ 1.36 µM)
C#CCOc1ccc(CCNC(=O)C(NS(=O)(=O)N(C)C)c2ccc(Cl)cc2)cc1OC (stereo not given)	10.6 (≈ 22.1 µM)	13.8 (≈ 28.8 µM)

SMILES	EC80 (Phytophthora infestans) [µg/mL]	EC80 (Plasmopara viticola) [µg/mL]
C#CCOc1ccc(CCNC(=O)C(OCC#C)c2cccc(F)c2)cc1OC (stereo not given)	10.2 (≈ 25.8 µM)	1.8 (≈ 4.55 µM)
C#CCOc1ccc(CCNC(=O)C(OCC#C)c2cccc(OC)c2)cc1OC (stereo not given)	46.2 (≈ 113 µM)	1.7 (≈ 4.17 µM)
C#CCOc1ccc(CCNC(=O)C(NS(=O)(=O)N(C)C)c2ccc(F)c(Cl)c2)cc1OC (stereo not given)	186 (≈ 374 µM)	59.8 (≈ 120 µM)
C#CCOc1ccc(CCNC(=O)C(NS(=O)(=O)N(C)C)c2ccc(F)c(F)c2)cc1OC (stereo not given)	110 (≈ 228 µM)	46.3 (≈ 96.2 µM)
C#CCOc1ccc(CCNC(=O)C(NS(=O)(=O)N(C)C)c2ccc(CCC)cc2)cc1OC (stereo not given)	3.1 (≈ 6.36 µM)	16.7 (≈ 34.2 µM)
C#CCOc1ccc(CCNC(=O)C(NS(=O)(=O)N(C)C)c2ccc(C(C)C)cc2)cc1OC (stereo not given)	26.2 (≈ 53.7 µM)	14.6 (≈ 29.9 µM)
C#CCOc1ccc(CCNC(=O)C(NS(=O)(=O)N(C)C)c2ccc(Cl)c(Cl)c2)cc1OC (stereo not given)	19.2 (≈ 37.3 µM)	51.5 (≈ 100 µM)
C#CCOc1ccc(CCNC(=O)C(OCC#C)c2ccccc2)cc1OC (stereo not given)	0.5 (≈ 1.32 µM)	1.3 (≈ 3.44 µM)
C#CCOc1ccc(CCNC(=O)C(NS(=O)(=O)N(C)C)c2ccc(F)cc2)cc1OC (stereo not given)	45.7 (≈ 98.6 µM)	78.3 (≈ 169 µM)
C#CCOc1ccc(CCNC(=O)C(OCC#C)C2CCCCC2)cc1OC (stereo not given)	47.6 (≈ 124 µM)	5.3 (≈ 13.8 µM)
C#CCOc1ccc(CCNC(=O)C(OCC#C)c2ccc(C)c(Cl)c2)cc1OC (stereo not given)	2.4 (≈ 5.63 µM)	1.5 (≈ 3.52 µM)
C#CCOc1ccc(CCNC(=O)C(OCC#C)c2ccc(C=C)cc2)cc1OC (stereo not given)	3.3 (≈ 8.18 µM)	2 (≈ 4.96 µM)
C#CCOc1ccc(CCNC(=O)C(OCC#C)c2ccc(Cl)c(Cl)c2)cc1OC (stereo not given)	4.8 (≈ 10.8 µM)	3.4 (≈ 7.62 µM)
C#CCOc1ccc(CCNC(=O)C(OCC#C)c2ccc(Br)cc2)cc1OC (stereo not given)	3.4 (≈ 7.45 µM)	2.6 (≈ 5.7 µM)
C#CCOc1ccc(CCNC(=O)C(OCC#C)c2ccc(C)cc2)cc1OC (stereo not given)	9.7 (≈ 24.8 µM)	5.2 (≈ 13.3 µM)
C#CCOc1ccc(CCNC(=O)C(OCC#C)c2ccc3c(c2)OCCO3)cc1OC (stereo not given)	16.7 (≈ 38.3 µM)	2.2 (≈ 5.05 µM)
C#CCOc1ccc(CCNC(=O)C(COCc2ccccc2)OCC#C)cc1OC (stereo not given)	0.3 (≈ 0.712 µM)	20.4 (≈ 48.4 µM)
C#CCOc1ccc(CCNC(=O)C(OCC#C)c2cccc(Cl)c2)cc1OC (stereo not given)	3.7 (≈ 8.98 µM)	2.4 (≈ 5.83 µM)
C#CCOc1ccc(CCNC(=O)C(NS(=O)(=O)N(C)C)c2ccc(C(F)(F)F)cc2)cc1OC (stereo not given)	3.4 (≈ 6.62 µM)	5.8 (≈ 11.3 µM)
C#CCOc1ccc(CCNC(=O)C(OCC#C)c2ccc(CCCC)cc2)cc1OC (stereo not given)	25.9 (≈ 59.7 µM)	10.4 (≈ 24 µM)

SMILES	EC80 (Phytophthora infestans) [µg/mL]	EC80 (Plasmopara viticola) [µg/mL]
C#CCOc1ccc(CCNC(=O)C(OCC#C)c2cccc(C(F)(F)F)c2)cc1OC (stereo not given)	5 (≈ 11.2 µM)	3.8 (≈ 8.53 µM)
C#CCOc1ccc(CCNC(=O)C(OCC#C)c2ccc(SC)cc2)cc1OC (stereo not given)	7.6 (≈ 17.9 µM)	5.3 (≈ 12.5 µM)
C#CCOc1ccc(CCNC(=O)C(NS(=O)(=O)N(C)C)c2ccc(OCC)cc2)cc1OC (stereo not given)	24.7 (≈ 50.4 µM)	35 (≈ 71.5 µM)
C#CCOc1ccc(CCNC(=O)C(Cc2ccc(Cl)cc2)OCC#C)cc1OC (stereo not given)	26.3 (≈ 61.7 µM)	18.6 (≈ 43.7 µM)
C#CCOc1ccc(CCNC(=O)C(OCC#C)c2ccc(C)c(C)c2)cc1OC (stereo not given)	3.2 (≈ 7.89 µM)	1.6 (≈ 3.95 µM)
C#CCOc1ccc(CCNC(=O)C(OCC#C)c2ccc(CCC)cc2)cc1OC (stereo not given)	4.4 (≈ 10.5 µM)	1.7 (≈ 4.05 µM)
C#CCOc1ccc(CCNC(=O)C(OCC#C)c2ccc(C(F)(F)F)cc2)cc1OC (stereo not given)	8 (≈ 18 µM)	11.6 (≈ 26 µM)
C#CCOc1ccc(CCNC(=O)C(OCC#C)c2ccccc2Cl)cc1OC (stereo not given)	81.1 (≈ 197 µM)	> 200
C#CCOc1ccc(CCNC(=O)C(OCC#C)c2ccc(COC)cc2)cc1OC (stereo not given)	2.6 (≈ 6.17 µM)	13.8 (≈ 32.7 µM)
C#CCOc1ccc(CCNC(=O)C(OCC#C)c2cc(C)cc(C)c2)cc1OC (stereo not given)	41.9 (≈ 103 µM)	56.4 (≈ 139 µM)
C#CCOc1ccc(CCNC(=O)C(NS(=O)(=O)N(C)C)c2ccccc2C)cc1OC (stereo not given)	> 200	> 200
C#CCOc1ccc(CCNC(=O)C(OCC#C)c2cccc(C)c2)cc1OC (stereo not given)	6.4 (≈ 16.3 µM)	1.7 (≈ 4.34 µM)
C#CCOc1ccc(CCNC(=O)C(OCC#C)c2ccc(OC)cc2)cc1OC (stereo not given)	2.3 (≈ 5.64 µM)	1.6 (≈ 3.93 µM)
C#CCOc1ccc(CCNC(=O)C(NS(=O)(=O)N(C)C)c2ccc(C)cc2)cc1OC (stereo not given)	2.5 (≈ 5.44 µM)	3.2 (≈ 6.96 µM)
C#CCOc1ccc(CCNC(=O)C(NS(=O)(=O)N(C)C)c2ccc(OC(F)(F)F)cc2)cc1OC (stereo not given)	18.8 (≈ 35.5 µM)	46.4 (≈ 87.6 µM)
C#CCOc1ccc(CCNC(=O)C(OCC#C)c2ccc(C(C)C)cc2)cc1OC (stereo not given)	6.1 (≈ 14.5 µM)	2.8 (≈ 6.67 µM)
C#CCOc1ccc(CCNC(=O)C(NS(=O)(=O)N(C)C)c2ccccc2)cc1OC (stereo not given)	81.2 (≈ 182 µM)	28.5 (≈ 64 µM)
C#CCOc1ccc(CCNC(=O)C(NS(=O)(=O)N(C)C)c2ccc(C(C)(C)C)cc2)cc1OC (stereo not given)	143 (≈ 285 µM)	20.2 (≈ 40.3 µM)
C#CCOc1ccc(CCNC(=O)C(OCC#C)c2cccnc2)cc1OC (stereo not given)	186 (≈ 492 µM)	> 200
C#CCOc1ccc(CCNC(=O)C(OCC#C)c2ccc(Cl)cc2)cc1OC (stereo not given) [MANDIPROPAMID]	0.1 (≈ 0.243 µM)	1.2 (≈ 2.91 µM)
